Bioassay records (PubChem)
In the library only some 2.7% were active in any assay of this set; here they are far more common.
V1R ag counter: counter-screen for oxytocin receptor agonists: human V1a receptor agonists. P37288. CHO-V1R cells, Fluo-8 calcium fluorescence, agonist mode; 0% DMSO, 100% 3 nM vasopressin. activation, % at 3 µM. hit rate 0.25% among 320,000. AID 2797;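 active = activation above the mean activation of all tested compounds plus 3 SD, per screening run, cut at about 20% in these data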;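 note: signal is peak over basal fluorescence ratio across a 100 second FLIPR read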
Target sequence (P37288 whole entry, looked up): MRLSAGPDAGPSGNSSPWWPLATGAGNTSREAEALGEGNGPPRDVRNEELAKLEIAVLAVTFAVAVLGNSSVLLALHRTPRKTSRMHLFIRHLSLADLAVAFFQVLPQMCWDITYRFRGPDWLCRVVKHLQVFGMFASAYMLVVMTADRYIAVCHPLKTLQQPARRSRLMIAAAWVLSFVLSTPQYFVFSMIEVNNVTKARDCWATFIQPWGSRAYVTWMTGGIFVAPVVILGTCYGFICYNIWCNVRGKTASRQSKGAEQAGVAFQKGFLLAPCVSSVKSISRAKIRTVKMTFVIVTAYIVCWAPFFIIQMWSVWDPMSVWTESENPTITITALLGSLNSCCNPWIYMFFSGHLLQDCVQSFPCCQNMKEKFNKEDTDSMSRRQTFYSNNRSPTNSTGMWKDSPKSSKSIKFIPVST
OXTR agonist: activates the human oxytocin receptor; P30559; CHO-OTR cells, Fluo-8 calcium fluorescence; normalized: DMSO 0%, oxytocin 100%; activation, % at 3 µM; hit rate 0.32% among 320,000;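 active = activation above the mean of all tested compounds plus 3 SD, cutoff set per screening run, cut at about 20% in these data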;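 note: peak over basal fluorescence ratio from a 100 s FLIPR kinetic read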
OXTR potentiator: potentiates the human oxytocin receptor response; P30559; CHO-OTR cells, Fluo-8 calcium fluorescence, potentiator mode; 0% = oxytocin EC15, 100% = EC100; activation, % at 3 µM; hit rate 0.061% among 320,000; AID 2445;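 active = activation above that plate's cutoff, the mean activation of tested compounds plus 3 SD, cut at about 6.6% in these data, passing the limit was not always enough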
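System: human OTR in CHO cells / Also added: sub-maximal oxytocin, roughly EC15 / Control set: EC15 oxytocin low, 75 nM oxytocin high / Schedule: 6 min compound pre-incubation at room temperature, 100 s kinetic read / Compound: single-point 3.0 µM / Replication: singlicate / Technique: Fluo-8 calcium dye fluorescence / Read-out basis: % activation of max/min ratio relative to oxytocin controls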
OX1R antag-1: human HCRTR1 antagonism; O43613; CHO/OX1R cells, Fluo-8 calcium fluorescence, orexin A; inhibition, % at 5 µM; hit rate 0.43% among 330,000;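 active = inhibition above its plate's threshold, mean inhibition of all tested compounds on the plate plus 3 SD, cut at about 37% in these data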
CHO parental Ca: counter-screen: ATP calcium response change in parental CHO cells; parental CHO-K1, ATP-induced calcium, Fluo-8 fluorescence; inhibition, % at 5.6 µM; hit rate 0.63% among 330,000; AID 463079;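 active = inhibition above that plate's mean sample inhibition plus 3 SD, cut at about 26% in these data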
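Test system: untransfected parental CHO cell line; also added: ATP stimulus; dosing: 5.6 µM, single dose; signal: calcium-sensitive Fluo-8 fluorescence; measure: percent inhibition of ATP-evoked calcium rise, normalized to controls; benchmarks: low control ATP plus DMSO, high control DMSO only; replication: one well per compound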
OX1R antag-2: antagonists of human orexin 1 receptor (OX1R). OX1R-expressing cells, FRET antagonist read-out. inhibition, % at 6.6 µM. hit rate 1.8% among 330,000. AID 485270; in the data active = inhibition mostly above about 38%, no sharp cut-off; inactive = mostly below about 40%
OX1R HTRF conf: OX1R (human) antagonism, HTRF confirmed. shares compounds with OX1R antag-2. hit rate 49% among 1,800. OX1R-expressing cells, HTRF antagonist assay. inhibition, % at 6.6 µM; in the data active = inhibition above about 55%;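 note: CHO cells expressing OX1R stimulated with orexin A at about EC80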
CHO-K1 HTRF cnt: counter-screen: parental CHO-K1 HTRF response; parental CHO-K1 cells, HTRF counterscreen; shares compounds with OX1R antag-2; hit rate 48% among 1,800; inhibition, % at 6.6 µM; in the data active = inhibition above about 17%
A number is an active result; n = inactive; x = no result shown.

SMILES | V1R ag counter | OXTR agonist | OXTR potentiator | OX1R antag-1 | CHO parental Ca | OX1R antag-2 | OX1R HTRF conf | CHO-K1 HTRF cnt
N#C/C(=C\c1cc(Br)ccc1F)C(=O)NC1CC1 | n | n | n | n | n | n | x | x
O=[n+]1cc(-c2cc3ccccc3o2)n([O-])c2c1CCCC2 | n | n | n | n | n | 89 | n | 44
CCOC(=O)C1CCN(C(=O)CCCn2c(=O)c3cccn3c3cccnc32)CC1 | n | n | n | n | n | n | x | x
O=C(NCCCN1CCOCC1)c1ccc(Cl)cc1[N+](=O)[O-] | n | n | n | n | n | 106 | n | n
CC(=O)C1=C(c2ccc(Br)cc2)C(=O)c2ccccc2C1=O | n | n | n | n | n | n | x | x
C[C@H](CO)N1C[C@H](C)[C@@H](CN(C)Cc2ccc(C(=O)O)cc2)Oc2c(NS(=O)(=O)c3ccc(F)cc3)cccc2C1=O | n | n | n | n | n | n | x | x
C#Cc1ccc2c(c1)COc1c3ccccc3nn1-2 | n | n | n | n | n | 84 | 60 | n
CNC1=C(N(C(C)=O)c2ccc(Br)cc2)C(=O)c2ccccc2C1=O | n | n | n | n | n | 105 | 55 | 97
NS(=O)(=O)c1ccc(N=Cc2c(O)c3ccccc3oc2=O)cc1 | n | n | n | n | n | 77 | n | n
O=C(NCC1CCCO1)C(=O)N/N=C/c1cccc(Cl)c1 (configuration not stated) | n | n | n | n | n | n | x | x
Cc1cccc(C)c1NC(=O)C1CCN(S(C)(=O)=O)CC1 | n | n | n | n | n | n | x | x
Cc1cnc2c(c1)C(=O)c1ccccc1-2 | n | n | n | n | n | n | x | x
Cc1ccccc1NC(=O)CSc1nnc2ccc(-c3ccncc3)nn12 | n | n | n | n | n | 79 | n | 36
O=S(=O)(NCc1ccccn1)c1cccc2nsnc12 | n | n | n | n | n | 85.0 | n | 42.8
O=C(CN1CCCCC1)NCC1(c2ccccc2)CCCC1 | n | n | n | n | n | n | x | x
O=C(CCCN1C(=O)C2CCCCN2C1=O)N1CCN(c2ccc([N+](=O)[O-])cc2)CC1 (configuration not stated) | n | n | n | n | n | 79 | n | 25
COc1cc(SC)ccc1C(=O)Nc1ccc2ncccc2c1 | n | n | n | n | n | 90 | 86 | n
COc1ccc(C(OCC(O)CNCCc2ccc(S(N)(=O)=O)cc2)c2ccc(OC)cc2)cc1 (configuration not stated) | n | n | n | n | n | n | x | x
CC(C)CN(C(=O)CSc1nc2ccccc2[nH]1)C1CCS(=O)(=O)C1 (configuration not stated) | n | n | n | n | n | n | x | x
CC[n+]1c(/C=C/c2ccc(N(C)C)cc2)ccc2ccccc21 | n | n | n | n | n | 94 | 82 | 103
Cc1ccccc1NC(=O)CCNS(=O)(=O)c1cccc2nsnc12 | n | n | n | n | n | 78.5 | n | 38.2
CCC(C)(C)NC(=O)c1cc(C(=O)OC)cc([N+](=O)[O-])c1 | n | n | n | n | n | n | x | x
Cc1ccccc1NS(=O)(=O)c1nnc(NC(=O)c2ccc(Cl)cc2)s1 | n | n | n | n | n | n | x | x
Cc1cc(C)n(C(=O)c2cc([N+](=O)[O-])cc([N+](=O)[O-])c2)n1 | n | n | n | n | n | 104 | 71 | 62
Cc1cccc(C)c1OCC(=O)Nc1cccc(S(=O)(=O)N2CCCC2)c1 | n | n | n | n | n | n | x | x
CC1=CC(=NOC(=O)c2cccc([N+](=O)[O-])c2)C=C(C)C1=O | n | n | n | n | n | 118 | n | 18
CC(C)(C)CC(C)(C)NC(=S)Nc1ccc2nc(-c3ccccn3)c(-c3ccccn3)nc2c1 | n | n | n | n | n | n | x | x
O=[N+]([O-])c1cccc2c(N3CCCC3)ccnc12 | n | n | n | n | n | 132 | 61 | 101
